Data as given in ChEMBL document CHEMBL1811814, “Synthesis and evaluation of indole, pyrazole, chromone and pyrimidine based conjugates for tumor growth inhibitory activities--development of highly efficacious cytotoxic agents” (Eur J Med Chem, 2010).

Legend:
Assay type in all cases: functional
[1] = Growth inhibition of human Hs 578T cells
SK-MEL-2 = assay: Growth inhibition of human SK-MEL-2 cells assessed tumor cell growth at 10^-5 M; set-up: scale not given: the % may be the effect or the level left
Summary of the method: (§1)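 NCI 60-human-tumor-cell-line panel screen. Each compound was tested at a single concentration of 10^-5 M, and percent growth of tumor cells was recorded for each cell line. Growth inhibition was expressed from these percent-growth values.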

NCI/ADR-RES = assay: Growth inhibition of human NCI/ADR-RES cells
HOP-92 = assay: Growth inhibition of human HOP92 cells assessed tumor cell growth at 10^-5 M; set-up: scale not given: the % may be the effect or the level left; summary of the method: as §1
HCT-116 = assay: Growth inhibition of human HCT116 cells
UO-31 [2] = assay: Growth inhibition of human UO31 cells
[3] = Growth inhibition of human Hs 578T cells assessed tumor cell growth at 10^-5 M; set-up: scale not given: the % may be the effect or the level left; summary of the method: as §1
ACHN [4] = assay: Growth inhibition of human ACHN cells assessed tumor cell growth at 10^-5 M; set-up: scale not given: the % may be the effect or the level left; summary of the method: as §1
IGROV-1 = assay: Growth inhibition of human IGROV1 cells assessed tumor cell growth at 10^-5 M; set-up: scale not given: the % may be the effect or the level left; summary of the method: as §1
SN12C = assay: Growth inhibition of human SN12C cells
BT-549 = assay: Growth inhibition of human BT549 cells assessed tumor cell growth at 10^-5 M; set-up: scale not given: the % may be the effect or the level left; summary of the method: as §1
COLO 205 = assay: Growth inhibition of human COLO205 cells
OVCAR-5 [5] = assay: Growth inhibition of human OVCAR5 cells
U-251 = assay: Growth inhibition of human U251 cells assessed tumor cell growth at 10^-5 M; set-up: scale not given: the % may be the effect or the level left
Summary of the method: (§2)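 Single-dose screen at 10^-5 M across the 60 human tumor cell line panel, run to NCI standards. The value is the percent growth of each cell line in the presence of compound. Compounds active at this dose moved on to five-concentration testing (10^-4 to 10^-8 M).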

[6] = Growth inhibition of human […] cells assessed tumor cell growth at 10^-5 M; set-up: scale not given: the % may be the effect or the level left; summary of the method: as §1
HCC 2998 = assay: Growth inhibition of human HCC2998 cells
SK-OV-3 [7] = assay: Growth inhibition of human SKOV3 cells
MOLT-4 = assay: Growth inhibition of human MOLT4 cells
K562 [8] = assay: Growth inhibition of human K562 cells assessed tumor cell growth at 10^-5 M; set-up: scale not given: the % may be the effect or the level left; summary of the method: as §1
HL-60(TB) = assay: Growth inhibition of human HL-60(TB) cells assessed tumor cell growth at 10^-5 M; set-up: scale not given: the % may be the effect or the level left
Summary of the method: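 HL-60(TB), part of the 60-line panel, tested at a single concentration of 10^-5 M. The read-out is percent tumor cell growth relative to untreated growth.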

TK-10 [9] = assay: Growth inhibition of human TK10 cells
NCI-H522 [10] = assay: Growth inhibition of human NCI-H522 cells assessed tumor cell growth at 10^-5 M; set-up: scale not given: the % may be the effect or the level left; summary of the method: as §1
SF-539 = assay: Growth inhibition of human SF539 cells assessed tumor cell growth at 10^-5 M; set-up: scale not given: the % may be the effect or the level left; summary of the method: as §1
SK-OV-3 [11] = assay: Growth inhibition of human SKOV3 cells assessed tumor cell growth at 10^-5 M; set-up: scale not given: the % may be the effect or the level left; summary of the method: as §1
SF-268 [12] = assay: Growth inhibition of human SF268 cells assessed tumor cell growth at 10^-5 M; set-up: scale not given: the % may be the effect or the level left; summary of the method: as §1
SK-MEL-5 [13] = assay: Growth inhibition of human SK-MEL-5 cells
UO-31 [14] = assay: Growth inhibition of human UO31 cells assessed tumor cell growth at 10^-5 M; set-up: scale not given: the % may be the effect or the level left; summary of the method: as §2
NCI-H522 [15] = assay: Growth inhibition of human NCI-H522 cells
M14 [16] = assay: Growth inhibition of human M14 cells
HCT-15 = assay: Growth inhibition of human HCT15 cells assessed tumor cell growth at 10^-5 M; set-up: scale not given: the % may be the effect or the level left; summary of the method: as §1
ACHN [17] = assay: Growth inhibition of human ACHN cells
CAKI-1 = assay: Growth inhibition of human Caki1 cells
SF-268 [18] = assay: Growth inhibition of human SF268 cells
SK-MEL-5 [19] = assay: Growth inhibition of human SK-MEL-5 cells assessed tumor cell growth at 10^-5 M; set-up: scale not given: the % may be the effect or the level left; summary of the method: as §1
SNB-19 = assay: Growth inhibition of human SNB19 cells assessed tumor cell growth at 10^-5 M; set-up: scale not given: the % may be the effect or the level left; summary of the method: as §2
SW-620 = assay: Growth inhibition of human SW620 cells assessed tumor cell growth at 10^-5 M; set-up: scale not given: the % may be the effect or the level left; summary of the method: as §2
SNB-75 = assay: Growth inhibition of human SNB75 cells assessed tumor cell growth at 10^-5 M; set-up: scale not given: the % may be the effect or the level left; summary of the method: as §2
EKVX = assay: Growth inhibition of human EKVX cells assessed tumor cell growth at 10^-5 M; set-up: scale not given: the % may be the effect or the level left; summary of the method: as §1
OVCAR-8 = assay: Growth inhibition of human OVCAR8 cells assessed tumor cell growth at 10^-5 M; set-up: scale not given: the % may be the effect or the level left; summary of the method: as §1
[20] = Growth inhibition of human RPMI8266 cells
KM12 = assay: Growth inhibition of human KM12 cells
LOX IMVI [21] = assay: Growth inhibition of human LOXIMVI cells assessed tumor cell growth at 10^-5 M; set-up: scale not given: the % may be the effect or the level left; summary of the method: as §1
K562 [22] = assay: Growth inhibition of human K562 cells
OVCAR-5 [23] = assay: Growth inhibition of human OVCAR5 cells assessed tumor cell growth at 10^-5 M; set-up: scale not given: the % may be the effect or the level left; summary of the method: as §1
M14 [24] = assay: Growth inhibition of human M14 cells assessed tumor cell growth at 10^-5 M; set-up: scale not given: the % may be the effect or the level left; summary of the method: as §1
LOX IMVI [25] = assay: Growth inhibition of human LOXIMVI cells
UACC-257 = assay: Growth inhibition of human UACC257 cells
NCI-H226 = assay: Growth inhibition of human NCI-H226 cells assessed tumor cell growth at 10^-5 M; set-up: scale not given: the % may be the effect or the level left; summary of the method: as §1
SF-295 = assay: Growth inhibition of human SF295 cells
TK-10 [26] = assay: Growth inhibition of human TK10 cells assessed tumor cell growth at 10^-5 M; set-up: scale not given: the % may be the effect or the level left; summary of the method: as §2
[27] = read-out: LC50 (the source's name)

With O=C1Nc2ccccc2/C1=C/c1cn(C(=O)c2c(Cl)cccc2Cl)c2ccccc12 the GI50 [1] was 2.2 µM, the CC50 [1, 27] was greater than 100 µM and the Activity (SK-MEL-2) was 39.9%. The GI50 (NCI/ADR-RES) was 3.4 µM, the CC50 (NCI/ADR-RES; [27]) was greater than 100 µM and the Activity (HOP-92) was 49%. The GI50 (HCT-116) was 1.6 µM, the CC50 (HCT-116; [27]) was 6.9 µM and the GI50 (UO-31 [2]) was 1.1 µM. For the same molecule, the CC50 (UO-31 [2]; [27]) was 48.9 µM, the Activity [3] was 64.6% and the Activity (ACHN [4]) was 43.6%. For the same molecule, the Activity (IGROV-1) was 25.7%, the GI50 (SN12C) was 3.9 µM and the CC50 (SN12C; [27]) was 70.7 µM. It also gave an Activity (BT-549) of 51.7%, a GI50 (COLO 205) of 7.6 µM and an LC50 (COLO 205) of 54.9 µM. The GI50 (OVCAR-5 [5]) was 8.9 µM, the CC50 (OVCAR-5 [5]; [27]) was greater than 100 µM and the Activity (U-251) was 35.8%. For the same molecule, the Activity [6] was 51.8%, the GI50 (HCC 2998) was 6 µM and the CC50 (HCC 2998; [27]) was 52.4 µM. It also gave a GI50 (SK-OV-3 [7]) of 8.3 µM, a CC50 (SK-OV-3 [7]; [27]) greater than 100 µM and a GI50 (MOLT-4) of 2.8 µM. For the same molecule, the LC50 (MOLT-4) was greater than 100 µM, the Activity (K562 [8]) was 45.6% and the Activity (HL-60(TB)) was 72.1%. It also gave a GI50 (TK-10 [9]) of 10.4 µM, a CC50 (TK-10 [9]; [27]) greater than 100 µM and an Activity (NCI-H522 [10]) of 55.3%. The Activity (SF-539) was 67.4%, the Activity (SK-OV-3 [11]) was 71.8% and the Activity (SF-268 [12]) was 56.5%. The GI50 (SK-MEL-5 [13]) was 7.6 µM, the CC50 (SK-MEL-5 [13]; [27]) was 45.7 µM and the Activity (UO-31 [14]) was 50.7%. For the same molecule, the GI50 (NCI-H522 [15]) was 4.2 µM, the LC50 (concentration killing 50% of cells) (NCI-H522 [15]) was 54.9 µM and the GI50 (M14 [16]) was 2.3 µM. For the same molecule, the CC50 (M14 [16]; [27]) was 33.8 µM, the Activity (HCT-15) was 30.9% and the GI50 (ACHN [17]) was 3.1 µM. For the same molecule, the CC50 (ACHN [17]; [27]) was greater than 100 µM, the GI50 (CAKI-1) was 1.9 µM and the CC50 (CAKI-1; [27]) was greater than 100 µM. For the same molecule, the GI50 (SF-268 [18]) was 2.4 µM, the CC50 (SF-268 [18]; [27]) was 57.5 µM and the Activity (SK-MEL-5 [19]) was 63%. For the same molecule, the Activity (SNB-19) was 68.6%, the Activity (SW-620) was 45.4% and the Activity (SNB-75) was 54.6%. It also gave an Activity (EKVX) of 81.4%, an Activity (OVCAR-8) of 52.3% and a GI50 [20] of 3.4 µM. It also gave a CC50 [20, 27] greater than 100 µM, a GI50 (KM12) of 1.8 µM and a CC50 (KM12; [27]) of 8.9 µM. The Activity (LOX IMVI [21]) was 48.4%, the GI50 (K562 [22]) was 3.1 µM and the CC50 (K562 [22]; [27]) was greater than 100 µM. The Activity (OVCAR-5 [23]) was 84.9%, the Activity (M14 [24]) was 66.2% and the GI50 (LOX IMVI [25]) was 1.6 µM. It also gave a CC50 (LOX IMVI [25]; [27]) of 6.6 µM, a GI50 (UACC-257) of 5 µM and a CC50 (UACC-257; [27]) of 95.4 µM. For the same molecule, the Activity (NCI-H226) was 48.1%, the GI50 (SF-295) was 2.2 µM and the CC50 (SF-295; [27]) was 66.1 µM. It also gave an Activity (TK-10 [26]) of 90.7%.
